Laboratory results from ChEMBL document CHEMBL2331439 (J Med Chem, 2013).
pIC50: −log10 of the molar value.

Key:
[1] = target: Casein kinase I isoform gamma-2 (Homo sapiens) (UniProt P78368); assay: Inhibition of recombinant CSNK1G2 (unknown origin) at 5 uM by FRET-based Z'-LYTE assay
Procedure, shortened: (§1)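 Single-point panel screen at 5 μM in duplicate. ATP is at the apparent Km of each kinase, and the Z'-LYTE FRET peptide substrate is used. Each point has two control wells: a protease control for interference with development and a fluorescence control for interference with the FRET read-out. Values above 100% are treated as maximal inhibition and values below 0% as none.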

[2] = target: Epidermal growth factor receptor (Homo sapiens) (UniProt P00533); assay: Inhibition of recombinant EGFR (unknown origin) at 5 uM by FRET-based Z'-LYTE assay; procedure, shortened: as §1
[3] = target: T1, Ribosomal protein S6 kinase beta-1 (Homo sapiens, UniProt P23443); assay: Inhibition of recombinant RPS6KB1 (unknown origin) at 5 uM by FRET-based Z'-LYTE assay
Procedure, shortened: (§2)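 Z'-LYTE FRET peptide (coumarin/fluorescein) phosphorylation was followed by protease development. Wells included a protease control for interference with development and a fluorescence control for interference with the FRET read. Values above 100% or below 0% were treated as maximal or no inhibition.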

[4] = target: Casein kinase II subunit alpha (Homo sapiens) (UniProt P68400); assay: Inhibition of recombinant CSNK2A1 (unknown origin) at 5 uM by FRET-based Z'-LYTE assay; procedure, shortened: as §1
[5] = target: T2, Vascular endothelial growth factor receptor 2 (Homo sapiens, UniProt P35968); assay: Inhibition of recombinant KDR (unknown origin) by FRET-based Z'-LYTE assay
[6] = target: Hepatocyte growth factor receptor (Homo sapiens) (UniProt P08581); assay: Inhibition of recombinant MET (unknown origin) at 5 uM by FRET-based Z'-LYTE assay; procedure, shortened: as §1
[7] = target: Tyrosine-protein kinase SYK (Homo sapiens) (UniProt P43405); assay: Inhibition of recombinant SYK (unknown origin) at 5 uM by FRET-based Z'-LYTE assay; procedure, shortened: as §2
[8] = target: Interleukin-1 receptor-associated kinase 4 (Homo sapiens) (UniProt Q9NWZ3); assay: Inhibition of recombinant IRAK4 (unknown origin) at 5 uM by FRET-based Z'-LYTE assay; procedure, shortened: as §1
[9] = target: T3, RAC-alpha serine/threonine-protein kinase (Homo sapiens, UniProt P31749); assay: Inhibition of recombinant AKT1 (unknown origin) by FRET-based Z'-LYTE assay
[10] = target: MAP kinase-activated protein kinase 2 (Homo sapiens, UniProt P49137); details: 5 uM
[11] = target: Phosphorylase b kinase gamma catalytic chain, liver/testis isoform (Homo sapiens) (UniProt P15735); assay: Inhibition of recombinant PHKG2 (unknown origin) at 5 uM by FRET-based Z'-LYTE assay; procedure, shortened: as §1
[12] = target: AMP-activated protein kinase (AMPK) alpha-1/beta-1/gamma-1 (Homo sapiens) (UniProt P54619+Q9Y478+Q13131); assay: Inhibition of recombinant AMPK A1/B1/G1 (unknown origin) at 5 uM by FRET-based Z'-LYTE assay; assay type: protein-complex assay; procedure, shortened: as §1
[13] = target: Cyclin-dependent kinase 1/cyclin B1 (Homo sapiens) (UniProt P06493+P14635); assay: Inhibition of recombinant CDK1/cyclin B (unknown origin) at 5 uM by FRET-based Z'-LYTE assay; assay type: protein-complex assay; procedure, shortened: as §1
[14] = target: RAC-beta serine/threonine-protein kinase (Homo sapiens, UniProt P31751); assay: Inhibition of recombinant AKT2 (unknown origin) by FRET-based Z'-LYTE assay
[15] = target: Cyclin-dependent kinase 7/ cyclin H (Homo sapiens) (UniProt P51946+P50613); assay: Inhibition of recombinant CDK7/cyclin H/MNAT1 (unknown origin) at 5 uM after 1 hr by FRET-based adapta assay; assay type: protein-complex assay
Procedure, shortened: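 After inhibitor and all reaction components are added, the reaction runs for 1 h. ADP formed by the kinase displaces an antibody-tracer complex, so reduced ADP gives a high TR-FRET signal. Inhibition is calculated against a control.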

[16] = target: T1, Ribosomal protein S6 kinase beta-1; assay: Inhibition of recombinant RPS6K1 (unknown origin) by FRET-based Z'-LYTE assay
[17] = target: T2, Vascular endothelial growth factor receptor 2; details: 5 uM
[18] = target: Serine/threonine-protein kinase mTOR (Homo sapiens) (UniProt P42345); assay: Inhibition of recombinant FRAP1 (unknown origin) at 5 uM by FRET-based Z'-LYTE assay; procedure, shortened: as §1
[19] = target: Insulin receptor (Homo sapiens) (UniProt P06213); assay: Inhibition of recombinant INSR (unknown origin) at 5 uM by FRET-based Z'-LYTE assay; procedure, shortened: as §1
[20] = target: Rho-associated protein kinase 1 (Homo sapiens) (UniProt Q13464); assay: Inhibition of recombinant ROCK1 (unknown origin) at 5 uM by FRET-based Z'-LYTE assay; procedure, shortened: as §2
[21] = target: T3, RAC-alpha serine/threonine-protein kinase; assay: Inhibition of recombinant AKT1 (unknown origin) at 5 uM by FRET-based Z'-LYTE assay; procedure, shortened: as §1
[22] = target: High affinity nerve growth factor receptor (Homo sapiens) (UniProt P04629); assay: Inhibition of recombinant NTRK1 (unknown origin) at 5 uM by FRET-based Z'-LYTE assay; procedure, shortened: as §1
[23] = target: 3-phosphoinositide-dependent protein kinase 1 (Homo sapiens) (UniProt O15530); assay: Inhibition of recombinant PDK1 (unknown origin) at 5 uM by FRET-based Z'-LYTE assay; procedure, shortened: as §1
[24] = target: Dual specificity tyrosine-phosphorylation-regulated kinase 3 (Homo sapiens) (UniProt O43781); assay: Inhibition of recombinant DYRK3 (unknown origin) at 5 uM by FRET-based Z'-LYTE assay; procedure, shortened: as §1
[25] = target: Mitogen-activated protein kinase 1 (Homo sapiens, UniProt P28482); assay: Inhibition of recombinant MAPK1 (unknown origin) at 5 uM by FRET-based Z'-LYTE assay; procedure, shortened: as §1
[26] = target: Fibroblast growth factor receptor 1 (Homo sapiens) (UniProt P11362); assay: Inhibition of recombinant FGFR1 (unknown origin) at 5 uM by FRET-based Z'-LYTE assay; procedure, shortened: as §1
[27] = target: Angiopoietin-1 receptor (Homo sapiens) (UniProt Q02763); assay: Inhibition of recombinant TEK (unknown origin) at 5 uM by FRET-based Z'-LYTE assay; procedure, shortened: as §2
[28] = target: Serine/threonine-protein kinase MARK2 (Homo sapiens) (UniProt Q7KZI7); assay: Inhibition of recombinant MARK2 (unknown origin) at 5 uM by FRET-based Z'-LYTE assay; procedure, shortened: as §1
[29] = target: Glycogen synthase kinase-3 beta (Homo sapiens) (UniProt P49841); assay: Inhibition of recombinant GSK3B (unknown origin) at 5 uM by FRET-based Z'-LYTE assay; procedure, shortened: as §1
[30] = target: Serine/threonine-protein kinase PLK1 (Homo sapiens) (UniProt P53350); assay: Inhibition of recombinant PLK1 (unknown origin) at 5 uM by FRET-based Z'-LYTE assay; procedure, shortened: as §1
[31] = target: AMP-activated protein kinase (AMPK) alpha-1/beta-1/gamma-1 (Homo sapiens, UniProt P54619+Q13131+Q9Y478); assay: Inhibition of recombinant AMPK A1/B1/G1 (unknown origin) by FRET-based Z'-LYTE assay; assay type: protein-complex assay
AMP-activated protein kinase (AMPK) alpha-1/beta-1/gamma-1, sequence (P54619 whole entry): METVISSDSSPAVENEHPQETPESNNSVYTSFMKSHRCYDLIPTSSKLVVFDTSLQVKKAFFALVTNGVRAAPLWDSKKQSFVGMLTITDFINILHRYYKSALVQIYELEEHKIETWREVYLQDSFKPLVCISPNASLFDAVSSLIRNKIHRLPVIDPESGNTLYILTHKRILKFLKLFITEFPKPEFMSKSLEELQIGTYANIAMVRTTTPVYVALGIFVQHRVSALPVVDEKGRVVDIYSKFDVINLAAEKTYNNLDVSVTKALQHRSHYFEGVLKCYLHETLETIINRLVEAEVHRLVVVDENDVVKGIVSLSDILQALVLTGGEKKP
AMP-activated protein kinase (AMPK) alpha-1/beta-1/gamma-1, sequence (Q9Y478 whole entry): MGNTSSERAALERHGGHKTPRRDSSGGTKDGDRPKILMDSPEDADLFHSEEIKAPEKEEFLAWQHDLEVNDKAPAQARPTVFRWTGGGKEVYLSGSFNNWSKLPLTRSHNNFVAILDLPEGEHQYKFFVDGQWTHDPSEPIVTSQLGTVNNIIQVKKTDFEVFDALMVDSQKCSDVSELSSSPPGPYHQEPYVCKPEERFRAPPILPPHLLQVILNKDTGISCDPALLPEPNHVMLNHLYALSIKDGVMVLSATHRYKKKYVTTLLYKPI
AMP-activated protein kinase (AMPK) alpha-1/beta-1/gamma-1, sequence (Q13131 whole entry): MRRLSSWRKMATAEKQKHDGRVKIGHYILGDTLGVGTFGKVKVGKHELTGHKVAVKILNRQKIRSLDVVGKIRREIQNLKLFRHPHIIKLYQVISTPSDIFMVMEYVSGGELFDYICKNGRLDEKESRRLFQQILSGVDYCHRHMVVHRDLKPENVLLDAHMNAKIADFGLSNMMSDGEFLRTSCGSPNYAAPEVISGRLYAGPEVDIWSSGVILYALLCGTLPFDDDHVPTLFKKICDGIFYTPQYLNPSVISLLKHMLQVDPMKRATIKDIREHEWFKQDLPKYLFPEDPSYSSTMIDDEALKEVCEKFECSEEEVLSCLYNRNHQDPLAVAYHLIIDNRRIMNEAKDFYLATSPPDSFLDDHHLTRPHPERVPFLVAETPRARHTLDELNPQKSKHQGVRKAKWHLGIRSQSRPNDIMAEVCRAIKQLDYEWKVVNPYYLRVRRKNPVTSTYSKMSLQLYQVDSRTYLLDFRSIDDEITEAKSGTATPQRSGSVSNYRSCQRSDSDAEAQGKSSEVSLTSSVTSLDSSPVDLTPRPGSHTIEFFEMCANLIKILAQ

T3 sequence (P31749 whole entry): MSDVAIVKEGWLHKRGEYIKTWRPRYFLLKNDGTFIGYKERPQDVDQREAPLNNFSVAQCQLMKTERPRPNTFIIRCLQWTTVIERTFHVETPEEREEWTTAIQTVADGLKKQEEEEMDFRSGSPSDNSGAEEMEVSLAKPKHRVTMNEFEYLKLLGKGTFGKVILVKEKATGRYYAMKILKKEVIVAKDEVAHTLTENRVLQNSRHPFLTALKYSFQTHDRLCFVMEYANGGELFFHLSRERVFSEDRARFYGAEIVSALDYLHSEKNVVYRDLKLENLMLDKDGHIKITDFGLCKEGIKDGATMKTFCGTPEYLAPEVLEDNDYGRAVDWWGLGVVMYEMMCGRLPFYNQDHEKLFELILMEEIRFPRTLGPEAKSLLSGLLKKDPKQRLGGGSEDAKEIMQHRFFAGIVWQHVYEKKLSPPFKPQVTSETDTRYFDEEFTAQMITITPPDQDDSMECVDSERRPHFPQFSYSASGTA
T2 sequence (P35968 whole entry): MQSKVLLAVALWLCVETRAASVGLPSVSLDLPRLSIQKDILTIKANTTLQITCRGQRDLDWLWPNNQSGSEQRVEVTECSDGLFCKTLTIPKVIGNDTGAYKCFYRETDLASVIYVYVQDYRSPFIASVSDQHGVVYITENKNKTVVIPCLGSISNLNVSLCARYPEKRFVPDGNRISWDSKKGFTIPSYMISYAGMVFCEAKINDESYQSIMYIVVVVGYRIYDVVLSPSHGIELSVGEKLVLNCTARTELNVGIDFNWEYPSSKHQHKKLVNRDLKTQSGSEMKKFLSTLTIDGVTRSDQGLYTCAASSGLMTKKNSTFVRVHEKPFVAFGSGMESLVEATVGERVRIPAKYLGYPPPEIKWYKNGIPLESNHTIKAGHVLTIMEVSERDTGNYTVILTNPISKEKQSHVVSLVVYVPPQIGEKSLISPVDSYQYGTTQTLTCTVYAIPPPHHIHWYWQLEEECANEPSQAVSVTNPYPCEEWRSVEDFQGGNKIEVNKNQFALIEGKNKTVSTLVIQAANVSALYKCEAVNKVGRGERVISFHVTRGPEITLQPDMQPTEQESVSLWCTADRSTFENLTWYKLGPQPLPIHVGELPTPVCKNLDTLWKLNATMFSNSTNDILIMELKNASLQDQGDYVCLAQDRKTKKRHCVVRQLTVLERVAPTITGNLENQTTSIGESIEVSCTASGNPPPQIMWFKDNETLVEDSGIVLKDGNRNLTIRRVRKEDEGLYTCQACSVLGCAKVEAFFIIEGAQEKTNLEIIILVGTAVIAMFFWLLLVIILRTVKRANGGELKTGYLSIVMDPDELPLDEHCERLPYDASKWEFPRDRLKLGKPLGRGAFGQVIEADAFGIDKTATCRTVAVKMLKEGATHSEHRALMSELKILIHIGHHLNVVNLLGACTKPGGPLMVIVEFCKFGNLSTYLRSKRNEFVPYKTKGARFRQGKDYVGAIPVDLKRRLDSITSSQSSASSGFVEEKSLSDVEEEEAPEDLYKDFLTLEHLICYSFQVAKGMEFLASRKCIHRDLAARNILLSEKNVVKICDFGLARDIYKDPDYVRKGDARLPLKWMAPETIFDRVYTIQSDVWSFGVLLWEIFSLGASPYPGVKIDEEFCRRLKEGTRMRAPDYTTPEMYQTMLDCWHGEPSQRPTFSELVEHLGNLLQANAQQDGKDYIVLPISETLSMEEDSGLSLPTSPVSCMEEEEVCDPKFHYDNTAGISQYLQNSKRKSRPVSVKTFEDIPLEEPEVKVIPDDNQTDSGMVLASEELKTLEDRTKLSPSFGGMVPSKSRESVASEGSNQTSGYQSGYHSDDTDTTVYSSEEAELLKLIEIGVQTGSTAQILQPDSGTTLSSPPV
Phosphorylase b kinase gamma catalytic chain, liver/testis isoform (Homo sapiens), sequence (P15735 whole entry, canonical isoform): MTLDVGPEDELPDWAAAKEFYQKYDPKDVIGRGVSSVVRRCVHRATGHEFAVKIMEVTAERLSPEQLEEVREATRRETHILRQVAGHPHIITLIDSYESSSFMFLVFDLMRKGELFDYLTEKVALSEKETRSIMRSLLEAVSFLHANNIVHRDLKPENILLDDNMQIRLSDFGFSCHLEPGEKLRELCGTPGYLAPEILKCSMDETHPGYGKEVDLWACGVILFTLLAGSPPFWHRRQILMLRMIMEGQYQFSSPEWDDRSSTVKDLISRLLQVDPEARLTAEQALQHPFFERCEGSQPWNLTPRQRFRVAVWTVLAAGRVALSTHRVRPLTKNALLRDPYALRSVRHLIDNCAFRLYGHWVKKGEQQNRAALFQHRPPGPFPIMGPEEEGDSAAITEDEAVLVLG
AMP-activated protein kinase (AMPK) alpha-1/beta-1/gamma-1 (Homo sapiens), sequence (P54619 whole entry): as the sequence (P54619 whole entry) above
AMP-activated protein kinase (AMPK) alpha-1/beta-1/gamma-1 (Homo sapiens), sequence (Q13131 whole entry partner): as the sequence (Q13131 whole entry) above
AMP-activated protein kinase (AMPK) alpha-1/beta-1/gamma-1 (Homo sapiens), sequence (Q9Y478 2-270 partner limits assumed): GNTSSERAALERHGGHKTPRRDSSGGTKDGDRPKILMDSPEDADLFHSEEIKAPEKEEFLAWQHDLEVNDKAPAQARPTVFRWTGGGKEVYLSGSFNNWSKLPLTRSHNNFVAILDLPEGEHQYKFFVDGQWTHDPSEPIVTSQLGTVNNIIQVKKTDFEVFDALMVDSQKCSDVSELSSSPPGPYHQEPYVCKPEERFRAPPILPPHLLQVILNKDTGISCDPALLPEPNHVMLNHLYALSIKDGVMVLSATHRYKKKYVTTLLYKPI
Casein kinase I isoform gamma-2 (Homo sapiens), sequence (P78368 whole entry, looked up, canonical isoform): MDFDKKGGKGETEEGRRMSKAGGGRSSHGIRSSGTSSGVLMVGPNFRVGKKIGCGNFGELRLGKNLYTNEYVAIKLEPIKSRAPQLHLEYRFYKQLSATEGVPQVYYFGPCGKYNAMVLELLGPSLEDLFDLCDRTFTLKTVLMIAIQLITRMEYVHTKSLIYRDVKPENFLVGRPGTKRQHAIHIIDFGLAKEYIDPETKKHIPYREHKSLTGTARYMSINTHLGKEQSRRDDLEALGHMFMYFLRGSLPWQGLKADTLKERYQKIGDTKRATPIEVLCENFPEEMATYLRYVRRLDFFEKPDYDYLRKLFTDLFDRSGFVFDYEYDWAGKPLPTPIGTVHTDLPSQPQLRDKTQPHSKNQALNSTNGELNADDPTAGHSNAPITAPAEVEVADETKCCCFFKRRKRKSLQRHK

inhibition [1]: 12%
inhibition [2]: -9%
inhibition [3]: 101%
inhibition [4]: 5%
pIC50 [5]: 6.18
inhibition [6]: 75%
inhibition [7]: 45%
inhibition [8]: 5%
pIC50 [9]: 7.70
inhibition [10]: 85%
inhibition [11]: 37%
inhibition [12]: 95%
inhibition [13]: 24%
pIC50 [14]: 7.70
inhibition [15]: 3%
pIC50 [16]: 5.85
inhibition [17]: 89%
inhibition [18]: -5%
inhibition [19]: 15%
inhibition [20]: 58%
inhibition [21]: 107%
inhibition [22]: 25%
inhibition [23]: 54%
inhibition [24]: 48%
inhibition [25]: 34%
inhibition [26]: 66%
inhibition [27]: 51%
inhibition [28]: 22%
inhibition [29]: 17%
inhibition [30]: -9%
pIC50 [31]: 5.82
SMILES: O=C1/C(=C/c2ccccn2)CNC/C1=C\c1ccccn1
